The format of data set [1] is in vivo, human. To be noted: single 200 mg dose; for AUC(0-inf) / Cmax / half-life: human, plasma, oral, 200 mg; for AUC(0-inf): AUC0–∞,obs; for AUC(0-inf) / Cmax: adjusted geometric mean; for half-life: t½, geometric mean [coefficient of variation (%)]. Summed up: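 Sixteen advanced solid tumour patients, fasted overnight and for 4 h post-dose, received 200 mg as an intact tablet or as the uncrushed tablet shaken to full dispersion in 20 mL of sucralose 4 mg/mL, menthol 2 mg/mL and benzoic acid 1 mg/mL, undiluted. Order was randomized, with a 7-day washout. Plasma was sampled predose to 48 h by LC–MS/MS. Analysis was non-compartmental, with adjusted geometric mean ratios and 90% CI.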

The conditions of data set [2]: single dose, primarily Caucasian subjects, fasted state; cited from earlier work.
Data set [3] is classed as in vivo, human. The note with it: for AUC(0-inf): AUC0–∞,obs; for Tmax: median [range]. In short, it runs like this:
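Sixteen advanced solid tumour patients were enrolled. Each received a single oral 200 mg tablet after an overnight fast, either with ~240 mL water or directly after a ~950 kcal high-fat breakfast eaten within 30 min. No food was given for 4 h. Order was randomized, with a 7-day washout. Plasma was sampled predose and 0.5–48 h and measured by LC–MS/MS (detection limit 1 nM). Parameters were derived by non-compartmental analysis, with adjusted geometric mean ratios and 90% CI.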

For data set [4] the following is noted: administered with food compared to a fasted state; cited from earlier work.
Where [5] appears, read: single 200 mg tablet, fed versus fasted.

Like-named read-outs stand apart in the source and are kept apart here.

What is called AUC(0-inf) is the area under the concentration-time curve extrapolated to infinity. A low value points to less exposure. In general, Cmax refers to the highest concentration seen after dosing. The term half-life denotes the time needed for the level to fall by half in the phase considered. Higher therefore signals slow decline. By Tmax is commonly meant the time from dosing to the highest level. In data set [1] (liquid dispersion, fasted), `COc1cc(C(=O)NC2CCN(C)CC2)c(F)cc1Nc1ncc(C(F)(F)F)c(Oc2cccc3c2C(=O)N(C)C3)n1` [BI 853520] gave an AUC(0-inf) of 31.5 µM·h, a Cmax of 1610 nM and a half-life of 18.4 h. In data set [1] (tablet, fasted), this compound showed an AUC(0-inf) of 32 µM·h, a Cmax of 1720 nM and a half-life of 19.5 h. Moreover, in data set [1] (fasted), the “AUC0-tz adjusted GMR (90% CI) [tablet/liquid]” value is 99.98 (92.28–108.33) %, the “AUC0–∞,obs adjusted GMR (90% CI) [tablet/liquid]” value is reported as 101.65 (93.57–110.42) % and the “Cmax adjusted GMR (90% CI) [tablet/liquid]” value is on record as 107.15 (98.79–116.22) %. Also, in data set [1] (liquid dispersion vs tablet), the “tmax and t½, effect of dispersing in a liquid” value was “not affected”. Also, the “observed terminal half-life (t½)” value in data set [2] is 19 h. Further, in data set [3] (fasted, single 200 mg tablet, geometric mean [coefficient of variation (%)], n=15), the t½ is reported as 18.0 (22.6) h. The compound further showed a Cmax in data set [3] (fed, single 200 mg tablet, plasma, adjusted geometric mean) of 1640 nM. For the same compound, in data set [3] (human, plasma, oral, 200 mg), the highest level (Cmax) was 1870 nM and the half-life is 18 h. This compound registered an AUC(0-inf) in data set [3] (human, plasma, oral, 200 mg, fasted, single 200 mg tablet, adjusted geometric mean) of 39.9 µM·h. Further, the AUC(0-inf) in data set [3] (human, plasma, oral, 200 mg, fed, single 200 mg tablet, adjusted geometric mean) was 39.2 µM·h. In addition, the Tmax in data set [3] (human, plasma, oral, 200 mg, fasted, single 200 mg tablet, n=15) came to 3 h. The Tmax in data set [3] (human, plasma, oral, 200 mg, fed (high-calorie meal), single 200 mg tablet, n=15) was 4 h. The “tmax and t½ after a high-calorie meal compared with fasted patients” value in data set [3] (single 200 mg tablet) is recorded as “not different”. In data set [3] (setting [5]), the “AUC0-tz adjusted GMR (90% CI) [fed/fasted]” value is 92.46 (74.24–115.16) %, the “AUC0–∞,obs adjusted GMR (90% CI) [fed/fasted]” value was 98.17 (78.53–122.74) % and the “Cmax adjusted GMR (90% CI) [fed/fasted]” value was 87.34 (71.04–107.38) %.
On to `C[C@]12CC[C@H](O)CC1=CC[C@@H]1[C@@H]2CC[C@]2(C)C(c3cccnc3)=CC[C@@H]12` [abiraterone], for which, in data set [4], the “increase in the area under the plasma concentration–time curve (AUC)” value is 1000%.

Values taken from paper PMC6407750 (Targeted Oncology, 2019).
